Data reported in ChEMBL document CHEMBL3865784 (Eur J Med Chem, 2016).

What was measured:
[1] = system: HL-60; assay: Selectivity index, ratio of IC50 for NQO1-deficient chinese hamster V79 cells to IC50 for NQO1-deficient human HL60 cells; assay type: functional
Procedure, shortened: (§1)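 Selectivity index is IC50 in the normal cells divided by IC50 in the cancer line. Normal cells: V79 and L929 in DMEM, PBMC in RPMI with phytohaemagglutinin. Cancer lines in RPMI with 10% FBS, seeded at 0.1 × 10^6 (HL-60) or 0.7 × 10^5 cells/well (solid tumors). Absorbance 550 nm; nonlinear regression.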

[2] = Cytotoxicity against human SF295 cells overexpressing NQO1 assessed as reduction in cell viability after 72 hrs by MTT assay; assay type: functional, cell-based; details: SF-295, 72 h
[3] = Cytotoxicity against human HCT116 cells expressing NQO1 assessed as reduction in cell viability after 72 hrs by MTT assay; assay type: functional, cell-based; details: HCT-116, 72 h
Procedure, shortened: (§2)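 Cancer lines from NCI, grown in RPMI 1640 with 10% FBS, 2 mM L-glutamine, penicillin/streptomycin, 37 °C, 5% CO2; seeded 0.1 × 10^6 cells/well (HL-60) or 0.7 × 10^5 cells/well (solid tumours). Compounds in DMSO, final 0.1% v/v; DMSO vehicle as negative control.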

[4] = system: L929; assay: Selectivity index, ratio of IC50 for NQO1-deficient mouse L929 cells to IC50 for human PC3 cells overexpressing NQO1; procedure, shortened: as §1
[5] = system: L929; assay: Selectivity index, ratio of IC50 for NQO1-deficient mouse L929 cells to IC50 for NQO1-deficient human HL60 cells; assay type: functional; procedure, shortened: as §1
[6] = Cytotoxicity against human MDA-MB-435 cells overexpressing NQO1 assessed as reduction in cell viability after 72 hrs by MTT assay; assay type: functional, cell-based; details: MDA-MB-435, 72 h; procedure, shortened: as §2
[7] = system: HCT-116; assay: Selectivity index, ratio of IC50 for NQO1-deficient chinese hamster V79 cells to IC50 for human HCT116 cells expressing NQO1
Procedure, shortened: as §1, with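 “line. All IC50s come from 72 h MTT assays.” for “line.”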

[8] = system: SF-295; assay: Selectivity index, ratio of IC50 for NQO1-deficient human PBMC to IC50 for human SF295 cells overexpressing NQO1; procedure, shortened: as §1
[9] = Cytotoxicity against human PC3 cells overexpressing NQO1 assessed as reduction in cell viability after 72 hrs by MTT assay; assay type: functional, cell-based; details: PC-3, 72 h
[10] = system: V79; assay: Selectivity index, ratio of IC50 for NQO1-deficient chinese hamster V79 cells to IC50 for human MDA-MB-435 cells overexpressing NQO1; procedure, shortened: as §1
[11] = system: L929; assay: Selectivity index, ratio of IC50 for NQO1-deficient mouse L929 cells to IC50 for human SF295 cells overexpressing NQO1; procedure, shortened: as §1
[12] = system: HCT-116; assay: Selectivity index, ratio of IC50 for NQO1-deficient human PBMC to IC50 for human HCT116 cells expressing NQO1
Procedure, shortened: as §1, with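 “line. All IC50s come from 72 h MTT assays.” for “line.”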

[13] = system: L929; assay: Selectivity index, ratio of IC50 for NQO1-deficient mouse L929 cells to IC50 for human OVCAR8 cells overexpressing NQO1; procedure, shortened: as §1
[14] = system: OVCAR-8; assay: Selectivity index, ratio of IC50 for NQO1-deficient human PBMC to IC50 for human OVCAR8 cells overexpressing NQO1
Procedure, shortened: as §1, with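 “line. All IC50s come from 72 h MTT assays.” for “line.”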

[15] = Cytotoxicity against NQO1-deficient chinese hamster V79 cells assessed as reduction in cell viability after 72 hrs by MTT assay; assay type: toxicity, cell-based, Cricetulus griseus; details: v79
[16] = system: PC-3; assay: Selectivity index, ratio of IC50 for NQO1-deficient human PBMC to IC50 for human PC3 cells overexpressing NQO1; procedure, shortened: as §1
[17] = Cytotoxicity against NQO1-deficient human HL60 cells assessed as reduction in cell viability after 72 hrs by MTT assay; assay type: functional, cell-based; details: HL-60, 72 h; procedure, shortened: as §2
[18] = system: OVCAR-8; assay: Selectivity index, ratio of IC50 for NQO1-deficient chinese hamster V79 cells to IC50 for human OVCAR8 cells overexpressing NQO1
Procedure, shortened: as §1, with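 “line. All IC50s come from 72 h MTT assays.” for “line.”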

[19] = Selectivity index, ratio of IC50 for NQO1-deficient human PBMC to IC50 for human MDA-MB-435 cells overexpressing NQO1; procedure, shortened: as §1
[20] = system: L929; assay: Selectivity index, ratio of IC50 for NQO1-deficient mouse L929 cells to IC50 for human MDA-MB-435 cells overexpressing NQO1; procedure, shortened: as §1
[21] = Cytotoxicity against NQO1-deficient human PBMC assessed as reduction in cell viability after 72 hrs by MTT assay; assay type: toxicity, cell-based; details: pbmc
[22] = organism: Mus musculus; assay: Cytotoxicity against NQO1-deficient mouse L929 cells assessed as reduction in cell viability after 72 hrs by MTT assay; assay type: toxicity, cell-based; details: l929
[23] = Cytotoxicity against human OVCAR8 cells overexpressing NQO1 assessed as reduction in cell viability after 72 hrs by MTT assay; assay type: functional, cell-based; details: OVCAR-8, 72 h; procedure, shortened: as §2
[24] = system: V79; assay: Selectivity index, ratio of IC50 for NQO1-deficient chinese hamster V79 cells to IC50 for human PC3 cells overexpressing NQO1; procedure, shortened: as §1
[25] = system: HL-60; assay: Selectivity index, ratio of IC50 for NQO1-deficient human PBMC to IC50 for NQO1-deficient human HL60 cells; procedure, shortened: as §1
[26] = system: SF-295; assay: Selectivity index, ratio of IC50 for NQO1-deficient chinese hamster V79 cells to IC50 for human SF295 cells overexpressing NQO1; procedure, shortened: as §1
[27] = system: HCT-116; assay: Selectivity index, ratio of IC50 for NQO1-deficient mouse L929 cells to IC50 for human HCT116 cells expressing NQO1
Procedure, shortened: as §1, with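 “line. All IC50s come from 72 h MTT assays.” for “line.”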

[28] = system: PC-3; assay: Induction of apoptosis in human PC3 cells assessed as externalization of phosphatidylserine on cell surface by measuring early apoptotic cells at 5 uM after 6 hrs by Annexin-V/FITC/PI staining by flow cytometry (reference value: 0.93 +/- 0.05%); assay type: functional
[29] = system: PC-3; assay: Induction of apoptosis in human PC3 cells assessed as externalization of phosphatidylserine on cell surface by measuring late apoptotic cells at 5 uM after 6 hrs by Annexin-V/FITC/PI staining by flow cytometry (reference value: 0%); assay type: functional

| SMILES | Ratio IC50 [1] | IC50 [2] | IC50 [3] | Ratio IC50 [4] | Ratio IC50 [5] | IC50 [6] | Ratio IC50 [7] | Ratio IC50 [8] | IC50 [9] | Ratio IC50 [11] | Ratio IC50 [12] | IC50 [15] | Ratio IC50 [16] | IC50 [17] | IC50 [21] | IC50 [22] | IC50 [23] | Ratio IC50 [24] | Ratio IC50 [25] | Ratio IC50 [27] | further results |
| --- | --- | --- | --- | --- | --- | --- | --- | --- | --- | --- | --- | --- | --- | --- | --- | --- | --- | --- | --- | --- | --- |
| [N-]=[N+]=NCC1CC2=C(O1)c1ccccc1C(=O)C2=O (centres undefined) | 1 | 390 nM | 630 nM | 2 | 1.2 | 390 nM | 1.3 | 4.6 | 510 nM | 2.7 | 2.8 | 820 nM | 3.5 | 820 nM | 1800 nM | 1060 nM | 350 nM | 1.6 |  |  | Ratio IC50 [10]: 2.1; Ratio IC50 [13]: 3; Ratio IC50 [14]: 5.1; Ratio IC50 [18]: 2.3; Ratio IC50 [19]: 4.6; Ratio IC50 [20]: 2.7 |
| CC1(C)OC2=C(C(=O)c3ccccc3C2=O)C1Nc1cccc(-c2cn(C[Se]c3ccccc3)nn2)c1 (centres undefined) | 3.5 | 1080 nM | 1280 nM | 1.9 | 3.1 | 880 nM | 2.9 | 3 | 1710 nM | 3.1 | 2.6 | 3780 nM | 1.9 | 1080 nM | 3330 nM | 3380 nM | 680 nM | 2.2 | 3 | 2.6 | Ratio IC50 [26]: 3.5; Ratio IC50 [10]: 4.2; Ratio IC50 [13]: 4.9; Ratio IC50 [14]: 4.8; Ratio IC50 [18]: 5.5; Ratio IC50 [19]: 3.7; Ratio IC50 [20]: 3.8 |
| C#Cc1cccc(NC2C3=C(OC2(C)C)c2ccccc2C(=O)C3=O)c1 (centres undefined) | 8.3 | 2590 nM | 1480 nM | 1.3 | 9.6 | 2040 nM | 1.45 |  | 1860 nM |  | 1.89 | 2160 nM | 1.5 | 260 nM | 2800 nM | 2500 nM | 2530 nM | 1.1 | 10.7 | 1.68 |  |
| CC(=O)N[C@@H](CS)C(=O)O [ACETYLCYSTEINE] |  |  |  |  |  |  |  |  |  |  |  |  |  |  |  |  |  |  |  |  | Activity [28]: 0.87%; Activity [29]: 0% |
| O=C1C=C(NCc2cn(C[Se]c3ccccc3)nn2)C(=O)c2ccccc21 | 3.5 | 970 nM | 1720 nM |  | 3.3 | 3090 nM | 2.3 | 4.8 | 2080 nM | 3.9 | 2.7 | 3990 nM |  | 1130 nM | 4750 nM | 3830 nM | 1890 nM |  | 4.2 | 2.2 | Ratio IC50 [26]: 4.1 |
